Assay outcomes: PubChem, Broad Institute
Compounds with a hit are over-represented: about 3.6% of the library has one in this group of screens.
Wnt bcat act – activates Wnt/beta-catenin signaling in a reporter cell assay; activator, plate reader; activation, % at 9.35 µM; actives 1.2% (n = 300,000); in the data active = activation above about 30%, passing the limit was not always enough;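 also: 0% = neutral control wells and 100% = positive control wells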
HSF1 activator – increases HSF-1 driven luciferase reporter signal. actives 1.7% (n = 300,000). NIH3T3-HGL HSF-1 luciferase reporter, MG132, 8 h; 100% = twice DMSO control signal. activation, % at 9 µM;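 active = mean replicate activation of at least 50% with a set share of replicates each reaching 50%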;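 also: 0% = median of the neutral control wells and 100% = twice that signal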
SR-BI DiI inh – inhibitors of mouse SR-BI mediated HDL lipid uptake. ldlA[mSR-BI] CHO cells, DiI-HDL uptake fluorescence, 3 h. Q61009. inhibition, % at 12.5 µM. actives 0.96% (n = 320,000);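 active = mean replicate inhibition of at least 70% and a set share of replicates each scoring 70 or more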;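 also: 0% = median of neutral control wells and 100% = median of positive control wells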
Target sequence (Q61009 whole entry, looked up): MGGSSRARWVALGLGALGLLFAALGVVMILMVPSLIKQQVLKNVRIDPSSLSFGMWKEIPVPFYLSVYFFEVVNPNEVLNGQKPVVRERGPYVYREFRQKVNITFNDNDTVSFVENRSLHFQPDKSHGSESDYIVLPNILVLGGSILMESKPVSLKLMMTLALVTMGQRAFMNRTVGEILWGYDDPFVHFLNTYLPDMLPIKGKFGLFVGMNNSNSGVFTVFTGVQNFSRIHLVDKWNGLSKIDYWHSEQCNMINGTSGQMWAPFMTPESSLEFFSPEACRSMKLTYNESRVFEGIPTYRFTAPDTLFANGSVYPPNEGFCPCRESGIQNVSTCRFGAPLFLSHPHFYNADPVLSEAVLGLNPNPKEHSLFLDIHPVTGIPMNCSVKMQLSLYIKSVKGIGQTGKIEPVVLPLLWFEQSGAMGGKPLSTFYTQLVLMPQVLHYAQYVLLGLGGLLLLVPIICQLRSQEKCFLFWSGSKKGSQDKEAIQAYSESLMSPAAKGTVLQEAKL
MITF TRPM1 HTS – increases MITF-driven TRPM1 promoter luciferase signal. SK-MEL-5 TRPM1-promoter luciferase, 24 h; % of positive control, neutral wells = 0. AID 588334. activation, % at 12.5 µM. actives 0.75% (n = 300,000);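 active = mean activation of at least 80% with every replicate also reaching 80%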;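 also: 0% = neutral control wells and 100% = parthenolide positive control wells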
SR-BI DiI-HDL act – activators of SR-BI mediated HDL lipid uptake. CHO ldlA[mSR-BI] cells, DiI-HDL uptake fluorescence, 3 h; 100 = double the neutral-control signal. activation, % at 12.5 µM. actives 0.096% (n = 320,000);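 active = mean replicate activation of at least 60% and every replicate at or above 60%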;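 also: 0% = median plate neutral-control signal and 100% = twice that signal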
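system = CHO ldlA[mSR-BI] cells, LDL receptor-null, SR-BI overexpressing | medium = Ham's F12 with 0.5% BSA, HEPES 25 mM, pH 7.4 | probe or stimulus = DiI-HDL 10 µg/mL | compound dosing = single-point compound dose | incubation = compound exposure 3 h, 37 °C | technique = DiI fluorescence, bottom read | read-out = cell-associated DiI fluorescence as measure of HDL uptake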
Starred values were filed as active, the others as inactive.

Screening Cc1ccc(OCc2nc(-c3cccs3)no2)c([N+](=O)[O-])c1 returned Wnt bcat act 14.9, HSF1 activator 103.9*, SR-BI DiI inh 12.5, MITF TRPM1 HTS 75.9 and SR-BI DiI-HDL act -12.5.
Screening Cc1cccc(C)c1N1CCN(C(=O)Nc2ccc3c(c2)OCCO3)CC1 returned Wnt bcat act 44.5*, HSF1 activator -51.3, SR-BI DiI inh 21.6 and SR-BI DiI-HDL act -21.6.
Screening COc1ccc(-c2cc(=O)c3cc(OC)ccc3[nH]2)cc1 returned HSF1 activator 5.4, SR-BI DiI inh -6.5, MITF TRPM1 HTS -15.8 and SR-BI DiI-HDL act 6.5.
COc1ccc2nc(NC(=O)c3cccc(-c4cc5ccccc5oc4=O)c3)sc2c1 was read as HSF1 activator 3.4, SR-BI DiI inh 77.3*, MITF TRPM1 HTS -3.9 and SR-BI DiI-HDL act -77.3.
For O=C(Nc1ccc(NC(=O)c2cc3ccccc3o2)cc1)c1ccc2c(c1)OCCO2 the results were Wnt bcat act -2.5, HSF1 activator -5.1, SR-BI DiI inh 73.2*, MITF TRPM1 HTS -54.1 and SR-BI DiI-HDL act -73.2.
Screening COc1ccc2nc3cc(Cl)ccc3c(Nc3cc(C(C)C)c(O)cc3C)c2c1 returned Wnt bcat act 4.2, HSF1 activator 186.7*, SR-BI DiI inh 61.8, MITF TRPM1 HTS -7.1 and SR-BI DiI-HDL act -61.8.
For Fc1ccccc1Cn1nnc(-c2ccc3c(c2)OCO3)n1 the results were Wnt bcat act 70.8*, HSF1 activator 83.4*, SR-BI DiI inh -6.9, MITF TRPM1 HTS 66.9 and SR-BI DiI-HDL act 6.9.
For O=C(Nc1nc(-c2nc3ccccc3s2)cs1)c1ccco1 the results were Wnt bcat act -2.6, HSF1 activator 17.3, SR-BI DiI inh -8.6 and SR-BI DiI-HDL act 8.6.
C=CCN(c1ccccc1)S(=O)(=O)c1cccc(C(=O)NNC(=O)c2ccccc2O)c1 was read as Wnt bcat act -3.9, HSF1 activator 1.9, SR-BI DiI inh 87.5*, MITF TRPM1 HTS -21.2 and SR-BI DiI-HDL act -87.5.
`CC(=O)Nc1ccc2c(c1)CCCC2` gave Wnt bcat act 0.4, HSF1 activator -5.9, SR-BI DiI inh -4.0 and SR-BI DiI-HDL act 4.0.
For O=S1(=O)N[C@@H](Cc2ccccc2)COc2cccc(NCCCN3CCOCC3)c21 the results were Wnt bcat act -3.0.
Cc1[nH]c2ccccc2c1CN1CCN(c2ccccn2)CC1 was read as Wnt bcat act -0.9, HSF1 activator 81.2*, SR-BI DiI inh -17.9 and SR-BI DiI-HDL act 17.9.
`COc1ccc2ccccc2c1/C=N/Nc1cccc(C(=O)O)c1` gave Wnt bcat act 6.8, HSF1 activator 6.3 and MITF TRPM1 HTS 92.8*.
Oc1ccc(Cl)cc1N=Cc1sc2ccccc2c1Cl was read as Wnt bcat act -0.7, HSF1 activator 45.0, SR-BI DiI inh 4.8, MITF TRPM1 HTS -26.0 and SR-BI DiI-HDL act -4.8.
O=C(Nc1ccccc1)C(=O)Nc1cccnc1 was read as Wnt bcat act 41.3*, HSF1 activator 48.8, SR-BI DiI inh 5.1, MITF TRPM1 HTS 33.4 and SR-BI DiI-HDL act -5.1.
Screening COc1ccc(C#Cc2cnc3c(c2)C(=O)N([C@@H](C)CO)C[C@@H](C)[C@@H](CN(C)CC2CCOCC2)O3)cc1 returned Wnt bcat act -0.5.
CC(C)(Cc1nc2ccccc2[nH]1)c1nc2ccccc2[nH]1 was read as Wnt bcat act -0.8.
`CC1=C(CC/C(C)=N/NC(N)=S)C(C)(C)CCC1` gave Wnt bcat act -1.4, HSF1 activator 1.8, SR-BI DiI inh 75.6*, MITF TRPM1 HTS -15.4 and SR-BI DiI-HDL act -75.6.
Screening Cc1ccccc1OCC(=O)Nc1cccc(N(C)S(C)(=O)=O)c1 returned Wnt bcat act -1.5, HSF1 activator 2.5, SR-BI DiI inh -23.0, MITF TRPM1 HTS 24.0 and SR-BI DiI-HDL act 23.0.
O=C(NCCCc1ccccc1)c1cc(COc2ccc(F)cc2Cl)on1 was read as Wnt bcat act -2.0, HSF1 activator 0.4, SR-BI DiI inh -2.3, MITF TRPM1 HTS 7.8 and SR-BI DiI-HDL act 2.3.
